High-throughput results deposited in PubChem by several laboratories.
The list is not random: actives were taken first. Their share in the collection is about 3.7%.
NCF1 inh = p47phox/p22phox peptide binding inhibitors, primary screen, biochemical, uHTS, NADPH oxidase regulatory subunit. Neutrophil cytosol factor 1 (Homo sapiens), P14598. fluorescence polarization, 2 h. inhibition, % at 24.7 µM. 0.53% of 220,000 active;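 note: 0% = p47phox with labelled peptide and 100% = labelled peptide alone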
WT yeast gro inh = growth inhibition of WT strain, primary screen, mitochondrial fusion inhibitor project, WT and mutant strains, chemical genetic | 2.1% of 190,000 active | AID 1362, 2008 | mitochondrial fusion phenotypic screen | inhibition, % at 10 µM; in the data active = inhibition above about 58%; tested in S. cerevisiae
EBV gp42 block = Epstein-Barr virus gp42 inhibitors, primary screen, biochemical, uHTS, fluorescence polarization; inhibition, % (tested at 21.74 µM); Fluorescence polarization binding assay, mP read-out; 0.42% of 220,000 active; in the data active = inhibition above about 50%
RBBP9 inhibitor = human RBBP9 inhibitors, primary screen, biochemical, fluorescence polarization, FP-Rh probe, HTS. Serine hydrolase RBBP9 (Homo sapiens), O75884. recombinant RBBP9. inhibition, % at 7.94 µM. 0.2% of 220,000 active. AID 1515, 2009;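 active = inhibition above the campaign mean of all tested compounds plus 3 SD, cut at about 14% in these data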;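 note: plate controls were DMSO wells with RBBP9 for no effect and wells lacking RBBP9 protein for full effect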
Target sequence (O75884 whole entry, looked up): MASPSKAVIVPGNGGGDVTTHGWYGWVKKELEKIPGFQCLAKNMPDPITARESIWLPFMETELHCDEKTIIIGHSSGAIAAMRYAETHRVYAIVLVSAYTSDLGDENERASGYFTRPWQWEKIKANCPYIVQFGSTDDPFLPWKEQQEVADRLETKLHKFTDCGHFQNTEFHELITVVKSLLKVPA
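System: RBBP9 protein | Quantity: 2.5 µM RBBP9 dispensing solution, before mixing | Reagent: FP-Rh probe, 375 nM dispensing solution | Timing: Enzyme-compound preincubation 30 min, then probe labeling 45 min, 25 °C | Measured by: Fluorescence polarization | Read-out: % inhibition | Replication: One well per compound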
14-3-3 Bad PPI = inhibitors of 14-3-3 zeta/Bad binding, primary screen, biochemical, TR-FRET, bovine 14-3-3 zeta | 14-3-3 protein zeta/delta (Bos taurus), P63103 | TR-FRET 14-3-3zeta/Dy647-pBad peptide displacement, 1 h | inhibition, % at 21.7 µM | 0.71% of 220,000 active | AID 781, 2007;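 active = inhibition above about 70%, limit read from the data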;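 note: 0% = full 14-3-3 plus peptide FRET controls and 100% = background without 14-3-3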
Target sequence (P63103 whole entry, looked up): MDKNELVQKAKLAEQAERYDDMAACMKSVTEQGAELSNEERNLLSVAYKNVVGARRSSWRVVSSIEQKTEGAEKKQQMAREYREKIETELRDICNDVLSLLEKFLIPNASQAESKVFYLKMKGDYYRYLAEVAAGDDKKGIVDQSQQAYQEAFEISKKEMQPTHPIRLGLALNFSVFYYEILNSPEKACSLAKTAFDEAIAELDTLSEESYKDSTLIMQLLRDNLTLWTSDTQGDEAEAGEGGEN
eIF4E 4G PPI = eIF4E–eIF4G protein interaction inhibitors, primary screen, biochemical, uHTS, TR-FRET, eIF4GI fragment | TR-FRET eIF4E-eIF4GI(517-606) binding, 2 h | Eukaryotic translation initiation factor 4E (Mus musculus) + Eukaryotic translation … | AID 782, 2007 | 0.37% of 220,000 active | inhibition, % at 21.7 µM;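 note: 0% = full FRET control wells and 100% = background wells lacking eIF4GI fragment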
* hit, by the source's call; x = no result given.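 Rule for the calls, unless noted: active = inhibition above about 30% (limit read from the data); inactive = the rest.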

SMILES	NCF1 inh	WT yeast gro inh	EBV gp42 block	RBBP9 inhibitor	14-3-3 Bad PPI	eIF4E 4G PPI
Cc1ccc(N2C(=O)c3cccc4c([N+](=O)[O-])ccc(c34)C2=O)c2cccnc12	6.3	x	9.1	-12.5	-1.4	-10.2
CC(=O)c1ccc(N2C(=O)C3C(C2=O)C(C(=O)c2ccc(Cl)cc2)N2CCCC32)cc1 (stereo not drawn)	-28.3	21.3	88.6*	-4.5	-14.8	-10.5
CCOC(=O)c1c(C)oc2c1c(C=NCCC(=O)O)c(O)c1ccccc12	-9.1	4.0	-15.7	-4.7	-13.2	-1.1
Cc1cc(C)n(-c2nc3ccccc3s2)n1	-7.6	4.7	-4.2	-6.5	-1.6	-4.2
O=S(=O)(c1cccc2cccnc12)N1CCOCC1	10.9	x	-6.4	-3.5	-6.2	0.7
Cc1cc(N2CCC(C)CC2)nc(-n2nc(C)cc2C)n1	11.4	67.4*	-10.1	-5.5	2.1	-0.4
COc1ccc(/C=C2\SC(=O)N(CC(=O)NN3CCN(C)CC3)C2=O)cc1OC	-9.2	x	-10.7	-5.2	1.0	-16.3
O=c1c2ccccc2cnn1-c1nc2ccccc2[nH]1	2.0	86.0*	-3.7	-9.7	-0.7	-1.7
CC1CCN(CCC(=O)Nc2ccc3c(c2)OCCO3)CC1	-14.9	-4.3	13.3	-7.7	5.3	0.1
O=C(Nc1cccc(Cl)c1N1CCCC1)c1ccc(Br)o1	-20.9	67.8*	-8.4	-8.1	6.5	5.3
CCCCSc1nnc(-c2ccccc2)c2ccccc12	6.8	82.0*	-1.9	-7.9	0.6	4.4
COCCCC1CCN(C(=O)CCc2nnc(CCCCc3ccccc3)o2)CC1	-2.7	1.1	-4.4	-6.5	-5.9	0.2
Cn1c(CO)cnc1-c1ccccc1	-2.9	x	-22.1	-3.5	-0.2	0.3
COC(=O)c1sc(N)c(C(=O)OC)c1COC(=O)CCNS(=O)(=O)c1ccc(C)cc1	-30.7	-9.7	-16.2	-7.8	5.4	-1.6
COc1ccc(NS(=O)(=O)c2ccc3oc(Nc4ccc5c(c4)OCCO5)nc3c2)cc1	-31.9	73.2*	-4.8	0.6	-7.1	1.2
CCCCC(=O)NC(=S)Nc1ccccc1N1CCCCC1	-2.5	65.4*	-2.1	-2.7	-1.8	-3.0
C#CCOCCOCCOCCNc1nc(N2CCN(C(=O)C(Cc3cc4ccccc4[nH]3)n3cc(C(N)C(C)CC)nn3)CC2)nc(N2CCN(C(=O)C(Cc3cc4ccccc4[nH]3)n3cc(C(N)C(C)CC)nn3)CC2)n1 (stereo not drawn)	67.4*	4.9	-1.3	1.3	25.4	-0.4
CCCS(=O)(=O)c1c(S(=O)(=O)CCC)c2cc(CC)ccn2c1C(=O)OC	-3.1	70.3*	0.9	-1.0	2.9	5.8
CN(C(=O)c1ccc(COc2ccccc2Br)o1)c1ccccc1	-14.2	67.0*	4.2	0.1	-10.8	-1.9
Cc1ccc(-c2nnc(SCC(=O)N3CCOCC3)nc2-c2ccc(C)cc2)cc1	-7.0	74.4*	-24.3	-4.8	50.6	3.0
O=C(Nn1c(Cc2ccccc2)nc2ccccc2c1=O)c1c(O)c2cccc3c2n(c1=O)CCC3	-14.2	68.3*	-14.1	-1.5	-15.0	1.6
COC(=O)c1ccccc1NC(=O)CCS(=O)(=O)c1ccc(Br)cc1	-14.2	-1.2	75.5*	-2.4	80.9*	11.3
COc1ccc(S(=O)(=O)N2CCN(Cc3c[nH]c4ccccc34)CC2)cc1	-10.6	8.8	4.8	-9.3	-9.3	-7.4
Cc1occc(=O)c1OC(=O)Nc1ccc(Cl)c(Cl)c1	-11.4	79.9*	-117.5	-59.2	-9.0	-5.7
CC(=O)N1CCc2cc(N=NC3=C(O)CC(C)(C)CC3=O)ccc21	-68.7	-15.1	-78.3	-7.5	-2.0	5.8
